Data on four compounds can be found in ChEMBL document CHEMBL1154674, “Synthesis and evaluation of three 18F-labeled aminophenylbenzothiazoles as amyloid imaging agents” (J Med Chem, 2009).

Common to all, as to assay type: ADME, organism-based, Macaca mulatta
Data set [1] is described as follows: Drug level in normal rhesus monkey white matter assessed as standard uptake value at 152.9 MBq, iv after 47.5 mins by microPET. Particulars: in vivo.
Data set [2] is described as follows: Drug level in normal rhesus monkey white matter assessed as standard uptake value at 152.9 MBq, iv after 12 mins by microPET. Conditions: in vivo, 0.2 h.
Data set [3] in a line: Drug level in normal rhesus monkey white matter assessed as standard uptake value at 152.9 MBq, iv after 0.5 mins by microPET. Particulars: in vivo.
Data set [4] can be described thus: Drug level in normal rhesus monkey pons assessed as standard uptake value at 152.9 MBq, iv after 14 mins by microPET. Particulars: in vivo.
Data set [5] is described as follows: Drug level in normal rhesus monkey pons assessed as standard uptake value at 152.9 MBq, iv after 10 mins by microPET. Particulars: in vivo.
Data set [6] is described as follows: Drug level in normal rhesus monkey thalamus assessed as standard uptake value at 152.9 MBq, iv after 75 mins by microPET. Conditions: in vivo, 1.25 h.
Data set [7] can be described thus: Drug level in normal rhesus monkey frontal cortex assessed as standard uptake value at 152.9 MBq, iv after 8 mins by microPET. Conditions: in vivo. Summed up:
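Single normal rhesus monkey; tracer given iv via the vena saphena, 1 day apart from the other tracer injections. Dynamic μPET ran 90 min (5×60 s, 5×120 s, 9×300 s, 3×600 s). Images were reconstructed by filtered back projection with a RAMP filter. Regional time-activity curves were expressed as SUV.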

Data set [8] can be described thus: Drug level in normal rhesus monkey white matter assessed as standard uptake value at 152.9 MBq, iv after 52.5 mins by microPET. Conditions: in vivo, 0.875 h.
The nature of data set [9]: Drug level in normal rhesus monkey thalamus assessed as standard uptake value at 152.9 MBq, iv after 22.5 mins by microPET. Conditions: in vivo, 0.375 h.
Data set [10] can be described thus: Drug level in normal rhesus monkey pons assessed as standard uptake value at 152.9 MBq, iv after 0.5 mins by microPET. Conditions: in vivo.
Data set [11] is described as follows: Drug level in normal rhesus monkey pons assessed as standard uptake value at 152.9 MBq, iv after 6 mins by microPET. Conditions: in vivo, 0.1 h.
Data set [12] can be described thus: Drug level in normal rhesus monkey cerebellum assessed as standard uptake value at 109.4 MBq, iv after 129 mins by microPET. Particulars: in vivo, 2.15 h.
Data set [13] in a line: Drug level in normal rhesus monkey white matter assessed as standard uptake value at 109.4 MBq, iv after 52.5 mins by microPET. Particulars: in vivo, 0.875 h.
A short description of data set [14]: Drug level in normal rhesus monkey parietal cortex assessed as standard uptake value at 109.4 MBq, iv after 27.5 mins by microPET. Conditions: in vivo.
Data set [15] in a line: Drug level in normal rhesus monkey thalamus assessed as standard uptake value at 109.4 MBq, iv after 123 mins by microPET. Conditions: in vivo, 2.05 h.
The nature of data set [16]: Drug level in normal rhesus monkey white matter assessed as standard uptake value at 109.4 MBq, iv after 75 mins by microPET. Particulars: in vivo, 1.25 h.
Data set [17] is described as follows: Drug level in normal rhesus monkey pons assessed as standard uptake value at 109.4 MBq, iv after 75 mins by microPET. Particulars: in vivo, 1.25 h.
A short description of data set [18]: Drug level in normal rhesus monkey thalamus assessed as standard uptake value at 109.4 MBq, iv after 93 mins by microPET. Particulars: in vivo, 1.55 h.
Data set [19] is described as follows: Drug level in normal rhesus monkey pons assessed as standard uptake value at 109.4 MBq, iv after 3.5 mins by microPET. Particulars: in vivo.
Data set [20] can be described thus: Drug level in normal rhesus monkey cerebellum assessed as standard uptake value at 109.4 MBq, iv after 27.5 mins by microPET. Conditions: in vivo. In a few lines:
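Single normal rhesus monkey; each tracer given iv via the vena saphena, with 1 day between tracer injections. Dynamic μPET ran 180 min (5×60 s, 5×120 s, 9×300 s, 12×600 s). Images were reconstructed by filtered back projection with a RAMP filter. Regional time-activity curves were expressed as SUV.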

Data set [21] is described as follows: Drug level in normal rhesus monkey pons assessed as standard uptake value at 96.3 MBq, iv after 8 mins by microPET. Particulars: in vivo.
A short description of data set [22]: Drug level in normal rhesus monkey thalamus assessed as standard uptake value at 96.3 MBq, iv after 2.5 mins by microPET. Particulars: in vivo.
The nature of data set [23]: Drug level in normal rhesus monkey thalamus assessed as standard uptake value at 96.3 MBq, iv after 1.5 mins by microPET. Particulars: in vivo, 0.025 h.
The nature of data set [24]: Drug level in normal rhesus monkey thalamus assessed as standard uptake value at 96.3 MBq, iv after 27.5 mins by microPET. Particulars: in vivo.
The nature of data set [25]: Drug level in normal rhesus monkey parietal cortex assessed as standard uptake value at 96.3 MBq, iv after 105 mins by microPET. Particulars: in vivo, 1.75 h.
A short description of data set [26]: Drug level in normal rhesus monkey cerebellum assessed as standard uptake value at 96.3 MBq, iv after 32.5 mins by microPET. Conditions: in vivo. Summed up: (§1)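 One normal rhesus monkey, each tracer given iv via the vena saphena (81.2, 96.3 or 109.4 MBq), with 1 day between tracer injections. Dynamic brain μPET over 180 min used frames of 5 × 60 s, 5 × 120 s, 9 × 300 s and 12 × 600 s. Images were reconstructed by filtered back projection with a RAMP filter. Regional time-activity curves were expressed as SUV.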

The nature of data set [27]: Drug level in normal rhesus monkey pons assessed as standard uptake value at 96.3 MBq, iv after 42.5 mins by microPET. Conditions: in vivo.
Data set [28] is described as follows: Drug level in normal rhesus monkey cerebellum assessed as standard uptake value at 96.3 MBq, iv after 10 mins by microPET. Particulars: in vivo. In a few lines: as §1
Data set [29] can be described thus: Drug level in normal rhesus monkey cerebellum assessed as standard uptake value at 81.2 MBq, iv after 10 mins by microPET. Conditions: in vivo. Summed up:
as §1

A short description of data set [30]: Drug level in normal rhesus monkey thalamus assessed as standard uptake value at 81.2 MBq, iv after 27.5 mins by microPET. Conditions: in vivo.
A short description of data set [31]: Drug level in normal rhesus monkey white matter assessed as standard uptake value at 81.2 MBq, iv after 75 mins by microPET. Conditions: in vivo, 1.25 h.
Data set [32] in a line: Drug level in normal rhesus monkey cerebellum assessed as standard uptake value at 81.2 MBq, iv after 47.5 mins by microPET. Particulars: in vivo. In a few lines: as §1
Data set [33] is described as follows: Drug level in normal rhesus monkey frontal cortex assessed as standard uptake value at 81.2 MBq, iv after 155 mins by microPET. Particulars: in vivo.
A short description of data set [34]: Drug level in normal rhesus monkey pons assessed as standard uptake value at 81.2 MBq, iv after 155 mins by microPET. Particulars: in vivo.
The nature of data set [35]: Drug level in normal rhesus monkey frontal cortex assessed as standard uptake value at 81.2 MBq, iv after 95 mins by microPET. Particulars: in vivo.
Data set [36] is described as follows: Drug level in normal rhesus monkey parietal cortex assessed as standard uptake value at 81.2 MBq, iv after 37.5 mins by microPET. Conditions: in vivo, 0.625 h.
Data set [37] is described as follows: Drug level in normal rhesus monkey pons assessed as standard uptake value at 81.2 MBq, iv after 165 mins by microPET. Conditions: in vivo, 2.75 h.
Data set [38] is described as follows: Drug level in normal rhesus monkey parietal cortex assessed as standard uptake value at 81.2 MBq, iv after 155 mins by microPET. Particulars: in vivo.

The structures appear in SMILES notation.

Consider `[11CH3]Nc1ccc(-c2nc3ccc(O)cc3s2)cc1` [PITTSBURGH COMPOUND B], for which the SUV in data set [1] came out at 0.943; in data set [2] it was 1.434; in data set [3], 0.038; in data set [4], 2.04; in data set [5], 2.036; in data set [6] it was 0.731. Besides, the SUV in [7] was 2.29; in data set [8] it was 0.937; in [9], 1.903; in data set [10], 0.041; in [11], 2.044.
Turning to `Nc1ccc2nc(-c3ccc([18F])cc3)sc2c1`, the SUV came to 2.36 in [12]; 3.54 in data set [13]; 4.84 in data set [14]; 4.63 in [15]; 3.63 in [16]; 4.79 in data set [17]. Also, the figures for the SUV in [18], in data set [19] and in data set [20] were 5.05, 3.33 and 4.16, respectively.
As to `CN(C)c1ccc2nc(-c3ccc([18F])cc3)sc2c1`, the SUV in data set [21] was 1.44; in [22] it was 1.52; in data set [23], 1.55; in [24], 2.31; in data set [25] it was 1.35; in data set [26], 1.46. Also, the SUV in [27] is recorded as 1.7; in [28] it was 1.69.
Take `CNc1ccc2nc(-c3ccc([18F])cc3)sc2c1`: the SUV in data set [29] is recorded as 3.021; in data set [30], 5.4; in data set [31], 3.823; in data set [32] it was 1.883; in data set [33], 4.381; in [34] it was 5.431. The SUV was 4.745 in [35], 3.965 in [36], 4.946 in data set [37] and 2.662 in data set [38].
